Laboratory results taken from ChEMBL document CHEMBL1811843, “Analogue-based design, synthesis and molecular docking analysis of 2,3-diaryl quinazolinones as non-ulcerogenic anti-inflammatory agents” (Bioorg Med Chem, 2011).

How the values were obtained:
[1] = molecular target: T1, Prostaglandin G/H synthase 1 (Ovis aries) (UniProt P05979); assay: Inhibition of sheep COX-1 at 20 uM by cayman colorimetric assay
T1 sequence (whole entry): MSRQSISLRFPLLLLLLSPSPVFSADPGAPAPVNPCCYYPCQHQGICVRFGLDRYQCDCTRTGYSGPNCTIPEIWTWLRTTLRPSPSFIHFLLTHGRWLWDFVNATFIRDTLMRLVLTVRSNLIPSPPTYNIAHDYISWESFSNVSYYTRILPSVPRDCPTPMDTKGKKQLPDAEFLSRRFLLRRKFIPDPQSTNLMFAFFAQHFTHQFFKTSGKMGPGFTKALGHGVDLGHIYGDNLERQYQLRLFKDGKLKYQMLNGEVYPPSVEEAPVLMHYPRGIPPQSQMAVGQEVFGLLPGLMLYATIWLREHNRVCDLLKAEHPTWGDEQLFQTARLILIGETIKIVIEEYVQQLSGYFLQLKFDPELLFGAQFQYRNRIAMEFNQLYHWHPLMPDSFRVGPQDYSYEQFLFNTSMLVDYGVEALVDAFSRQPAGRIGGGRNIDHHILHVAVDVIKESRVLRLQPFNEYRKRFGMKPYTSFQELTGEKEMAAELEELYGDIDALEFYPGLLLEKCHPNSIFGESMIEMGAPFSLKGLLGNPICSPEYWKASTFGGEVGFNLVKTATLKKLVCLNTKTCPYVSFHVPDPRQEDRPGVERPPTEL
Procedure, shortened: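 Ovine COX-1 activity measured with a commercial ovine COX-1/COX-2 inhibitor screening kit, with calculations done per the kit guidelines. Each value is the mean of two determinations.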

Ovis aries = organism: Ovis aries; assay: Selectivity ratio of inhibition for sheep COX-1 to inhibition for sheep COX-2 at 20 uM
Rattus norvegicus [2] = assay: Antiinflammatory activity in rat assessed as inhibition of carrageenan-induced paw edema at 50 mg/kg, po measured after 90 min by Plethysmograph; type: functional; settings: 1.5 h
Procedure, shortened: (§1)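 Rats randomly grouped, six per group, housed at 25 °C with a 12 h light/dark cycle and acclimatized one week. Test compounds given orally at 50 mg/kg with CMC-Na as vehicle, and indomethacin 10 mg/kg as standard. Edema induced by 0.1 ml carrageenan solution injected into the hind paw. Paw volume measured by mercury-displacement plethysmograph before and 90, 180, 270 and 360 min after injection. % edema inhibition calculated from test and control paw volumes before and after carrageenan. Results given as mean ± SEM.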

Rattus norvegicus [3] = assay: Antiinflammatory activity in rat assessed as inhibition of carrageenan-induced paw edema at 50 mg/kg, po measured after 180 min by Plethysmograph; type: functional; settings: 3 h; procedure, shortened: as §1
Rattus norvegicus [4] = assay: Antiinflammatory activity in rat assessed as inhibition of carrageenan-induced paw edema at 50 mg/kg, po measured after 270 min by Plethysmograph; type: functional; settings: 4.5 h; procedure, shortened: as §1
Rattus norvegicus [5] = assay: Antiinflammatory activity in rat assessed as inhibition of carrageenan-induced paw edema at 50 mg/kg, po measured after 360 min by Plethysmograph; type: functional; settings: 6 h; procedure, shortened: as §1
Rattus norvegicus [6] = assay: Toxicity in albino Wistar rat assessed as ulcerogenic activity measuring gastric ulcer lesion index at 100 mg/kg, po once daily for four consecutive days; type: organism-based, Stomach; set-up: dose 100 mg/kg, route oral; settings: in vivo
Procedure, shortened: (§2)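 Wistar albino rats (150–200 g, either sex, fasted) were randomized into groups of 10 and dosed orally once daily for four days alongside a vehicle control group. Rats were killed under deep ether anaesthesia and stomachs removed, opened along the greater curvature, and examined under a dissecting microscope for lesions or bleeding. Ulcer lesion index is given in cm.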

Rattus norvegicus [7] = assay: Toxicity in albino Wistar rat assessed as ulcerogenic activity measuring gastric ulcer lesion index at 10 mg/kg, po once daily for four consecutive days; type: organism-based, Stomach; set-up: dose 10 mg/kg, route oral; settings: in vivo; procedure, shortened: as §2
Rattus norvegicus [8] = assay: Toxicity in albino Wistar rat assessed as ulcerogenic activity measuring gastric ulcer lesion index at 50 mg/kg, po once daily for four consecutive days; type: organism-based, Stomach; set-up: dose 50 mg/kg, route oral; settings: in vivo; procedure, shortened: as §2
Rattus norvegicus [9] = organism: Rattus norvegicus; assay: animal or person; settings: po, 1.5 h, read-out: INH
Rattus norvegicus [10] = organism: Rattus norvegicus; assay: animal or person; settings: po, 3 h, read-out: INH
Rattus norvegicus [11] = organism: Rattus norvegicus; assay: animal or person; settings: po, 4.5 h, read-out: INH
Rattus norvegicus [12] = organism: Rattus norvegicus; assay: animal or person; settings: po, 6 h, read-out: INH

Row | inhibition [1] | Selectivity ratio (Ovis aries) | Structure (SMILES) | inhibition in vivo at 50 mg/kg (Rattus norvegicus [2]) | inhibition in vivo at 50 mg/kg (Rattus norvegicus [3]) | inhibition in vivo at 50 mg/kg (Rattus norvegicus [4]) | inhibition in vivo at 50 mg/kg (Rattus norvegicus [5]) | Activity (Rattus norvegicus [6]) | Activity (Rattus norvegicus [7]) | Activity (Rattus norvegicus [8]) | inhibition in vivo at 10 mg/kg (Rattus norvegicus [9]) | inhibition in vivo at 10 mg/kg (Rattus norvegicus [10]) | inhibition in vivo at 10 mg/kg (Rattus norvegicus [11]) | inhibition in vivo at 10 mg/kg (Rattus norvegicus [12])
1 | 29% | 0.453 | COc1ccc(-c2nc3cc(F)ccc3c(=O)n2-c2ccc(S(C)(=O)=O)cc2)cc1 | 31% | 34% | 36% | 39% | – | – | – | – | – | – | –
2 | – | – | COc1ccc(-c2nc3ccc(Br)cc3c(=O)n2-c2ccc(SC)cc2)cc1 | 32% | 35% | 39% | 42% | – | – | – | – | – | – | –
3 | 15% | 0.238 | CS(=O)(=O)c1ccc(-n2c(-c3ccccc3)nc3cc(F)ccc3c2=O)cc1 | 30% | 34% | 39% | 41% | – | – | – | – | – | – | –
4 | – | – | COc1ccc(-c2nc3cc(F)ccc3c(=O)n2-c2ccc(SC)cc2)cc1 | 31% | 34% | 37% | 40% | – | – | – | – | – | – | –
5 | 4% | 0.04 | CS(=O)(=O)c1ccc(-n2c(-c3ccccc3)nc3ccc(Br)cc3c2=O)cc1 | 38% | 40% | 44% | 49% | 0 cm | – | – | – | – | – | –
6 | – | – | CSc1ccc(-n2c(-c3ccccc3)nc3ccc(Br)cc3c2=O)cc1 | 30% | 33% | 35% | 39% | – | – | – | – | – | – | –
7 | 13% | 0.31 | CS(=O)(=O)c1ccc(-n2c(-c3ccccc3)nc3ccccc3c2=O)cc1 | 30% | 33% | 36% | 39% | – | – | – | – | – | – | –
8 | 24% | 0.471 | COc1ccc(-c2nc3ccccc3c(=O)n2-c2ccc(S(C)(=O)=O)cc2)cc1 | 35% | 38% | 42% | 46% | – | – | – | – | – | – | –
9 | – | – | CSc1ccc(-n2c(-c3ccccc3)nc3cc(F)ccc3c2=O)cc1 | 29% | 36% | 39% | 40% | – | – | – | – | – | – | –
10 | 12% | 0.167 | COc1ccc(-c2nc3cc(Cl)ccc3c(=O)n2-c2ccc(S(C)(=O)=O)cc2)cc1 | 37% | 38% | 41% | 43% | – | – | – | – | – | – | –
11 | – | – | COc1ccc2c(c1)c(CC(=O)O)c(C)n2C(=O)c1ccc(Cl)cc1 [INDOMETHACIN] | – | – | – | – | – | 1.42 cm | 11.48 cm | 41% | 58% | 49% | 13%
12 | 7% | 0.106 | COc1ccc(-c2nc3ccc(Br)cc3c(=O)n2-c2ccc(S(C)(=O)=O)cc2)cc1 | 39% | 41% | 49% | 54% | – | – | – | – | – | – | –
13 | – | – | CSc1ccc(-n2c(-c3ccccc3)nc3cc(Cl)ccc3c2=O)cc1 | 31% | 32% | 34% | 39% | – | – | – | – | – | – | –
14 | 0% | – | CS(=O)(=O)c1ccc(-n2c(-c3ccccc3)nc3cc(Cl)ccc3c2=O)cc1 | 32% | 37% | 42% | 45% | 0 cm | – | – | – | – | – | –
15 | – | – | COc1ccc(-c2nc3cc(Cl)ccc3c(=O)n2-c2ccc(SC)cc2)cc1 | 36% | 38% | 43% | 47% | – | – | – | – | – | – | –

Row | Structure (SMILES) | inhibition [1] | Selectivity ratio (Ovis aries) | inhibition in vivo at 50 mg/kg (Rattus norvegicus [2]) | inhibition in vivo at 50 mg/kg (Rattus norvegicus [3]) | inhibition in vivo at 50 mg/kg (Rattus norvegicus [4]) | inhibition in vivo at 50 mg/kg (Rattus norvegicus [5]) | Activity (Rattus norvegicus [6]) | Activity (Rattus norvegicus [7]) | Activity (Rattus norvegicus [8]) | inhibition in vivo at 10 mg/kg (Rattus norvegicus [9]) | inhibition in vivo at 10 mg/kg (Rattus norvegicus [10]) | inhibition in vivo at 10 mg/kg (Rattus norvegicus [11]) | inhibition in vivo at 10 mg/kg (Rattus norvegicus [12])
16 | CSc1ccc(-n2c(-c3ccccc3)nc3ccccc3c2=O)cc1 | 12% | 0.3 | 29% | 32% | 34% | 38% | – | – | – | – | – | – | –
17 | COc1ccc(-c2nc3ccccc3c(=O)n2-c2ccc(SC)cc2)cc1 | 30% | 0.536 | 30% | 34% | 38% | 40% | – | – | – | – | – | – | –
